M1 ag: agonists of M1 muscarinic receptor. CHO-M1 cells, Fluo-4 calcium fluorescence, agonist mode; active compounds read high. B-score at 10 µM. 64,000 tested, 3% active;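 active means fluorescence rise, raw or as B-score row- and column-corrected plate score, outside the 99.7% band of its plate's samples, either direction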
M1 antagonist: M1 muscarinic receptor (rat) antagonism; CHO-M1 cells, Fluo-4 calcium, ACh EC80 antagonist mode; active compounds read low; B-score at 10 µM; 64,000 tested, 3.4% active; AID 628;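 active means calcium fluorescence response, raw or row-and-column corrected B-score, differing from the plate sample mean either way at a set confidence level, mostly lower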
S1P1 ag pot: S1P1 (human) agonism or agonism potentiation; 56,000 tested, 0.57% active; activation, % at 9.5 µM; AID 449; S1P1 CRE-bla cells, forskolin, beta-lactamase FRET, potentiator mode; S1P1 agonist co-added at EC20, 2 nM; 100% = saturating reference agonist, 0% = basal;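 active means activation above a cutoff set at the mean activation of all tested compounds plus 3 SD, cut at about 54% in these data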;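 further: forskolin at 4 µM as EC80 and the EC20 agonist is SEW2871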
D1 mod: allosterically modulates the human D1 dopamine receptor. P21728. HEK293 D1, CRE-luciferase, dopamine EC30 potentiation; actives deviate in either direction. B-score at 10 µM. 58,000 tested, 5.9% active;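 active means luminescence count or its row- and column-corrected plate score outside the 99.7% band of the plate's sample wells, on either side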
Target sequence (P21728 whole entry, looked up): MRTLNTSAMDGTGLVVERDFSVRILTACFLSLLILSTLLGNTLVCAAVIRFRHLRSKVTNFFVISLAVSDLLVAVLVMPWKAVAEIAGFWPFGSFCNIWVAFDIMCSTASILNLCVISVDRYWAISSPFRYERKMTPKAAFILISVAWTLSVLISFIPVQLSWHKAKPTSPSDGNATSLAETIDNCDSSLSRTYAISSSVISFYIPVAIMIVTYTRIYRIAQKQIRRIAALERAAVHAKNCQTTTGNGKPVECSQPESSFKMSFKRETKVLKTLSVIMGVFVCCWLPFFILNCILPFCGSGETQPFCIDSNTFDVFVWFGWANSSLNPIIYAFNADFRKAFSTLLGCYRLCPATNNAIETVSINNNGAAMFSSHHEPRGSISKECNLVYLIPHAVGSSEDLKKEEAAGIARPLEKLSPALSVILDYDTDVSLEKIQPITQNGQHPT
TNAP act DEA: activators of human TNAP at intermediate phosphate acceptor; purified TNAP, CDP-star luminescence, 100 mM DEA, 30 min; active compounds read high; scale: 0 levamisole-inhibited, 1 vehicle-only enzyme; activation factor at 20 µM; 64,000 tested, under 10 active;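 active means activation factor of at least 2 at 20 µM, relative to controls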
S1P3 agonist: S1P3 (human) receptor agonism; S1P3 NFAT-BLA reporter cells, FRET ratio; relative to 1 µM S1P, basal subtracted; activation, % at 4.5 µM; 60,000 tested, 0.1% active; AID 373;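 active means activation above the screen-wide mean plus 3 SD, cut at about 4.5% in these data, passing the limit was not always enough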
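Benchmarks: high control 1 µM S1P / System: stable CHO line with human S1P3, Gα16, NFAT-BLA reporter / Dosing: single compound concentration, 4.5 µM final / Timing: 4 h compound at 37 °C, 2 h substrate at RT / Measured by: FRET β-lactamase substrate fluorescence, excitation 405 nm, 460/535 nm emission ratio, background-subtracted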
Each line names hits and unclear results; the compound was inactive in the other large screens. This is a sample that favours compounds with a hit; in the whole collection about 11% have one here.

COc1cccc(CNn2cnnc2)c1OCc1ccc(F)cc1	D1 mod -4.9
CC(NC(=O)c1cc2c(=O)n(C)c3ccccc3c2n1C)c1ccc2c(c1)OCCO2 (stereo not given)	M1 ag 4.4, D1 mod -4.6
CCOc1ccc(-c2cn(CCC#N)cn2)cc1	M1 antagonist 2.12
Cc1cc(-c2ccco2)n(CC(=O)NCCN(C)C)n1	none (no result: D1 mod)
c1ccc2c(c1)CCN2CCN1CCc2ccccc21	D1 mod -3.2
COc1ccc(-c2cn3c(C)c(C(=O)N4CCc5ccccc5C4)sc3n2)cc1	M1 ag 4.68 (no result: D1 mod)
CCc1nc2ccccc2c(=O)n1CCCCn1c(CC)nc2ccccc2c1=O	none
O=C(O)c1cccc(COc2ccccc2Cl)c1	D1 mod -5.3 (no result: S1P1 ag pot, S1P3 agonist)
CCC(=O)Nc1ccc(-c2nc(-c3ccccc3)n(CC(=O)N3CCCCC3)n2)cc1	none (no result: M1 ag, M1 antagonist, D1 mod)
COc1ccc(NC(=O)CC2SC(=NCc3ccccc3OC)NC2=O)cc1 (stereo not given)	D1 mod -4
Nc1c2c(nc3ccn(-c4ccccc4)c(=O)c13)CCCCC2	D1 mod -4.7
CCn1c(=O)cc(SCC(=O)NCCCN2CCN(c3ccc(F)cc3)CC2)c2ccccc21	D1 mod -3.7 (no result: S1P1 ag pot, S1P3 agonist)
Cc1ccc(C)c(NS(=O)(=O)c2ccc(NC(=O)c3ccco3)cc2)c1	none (no result: S1P1 ag pot, S1P3 agonist)
CCN(CC)Cc1cc(C(C)=O)ccc1OCC(C)C	none (no result: D1 mod)
S=C(N=Nc1ccccc1)NNc1ccccc1	none
Cc1cc(C)c2c3c(c(-c4ccccc4)n2n1)c(=O)n(C)c(=O)n3C	D1 mod 5.56
Cc1ccnc(Nc2nc3ccccc3o2)n1	D1 mod -4.44
O=S(=O)(CCn1cccc1)CCn1cccc1	M1 antagonist 2.2 (no result: S1P1 ag pot, S1P3 agonist)
COc1ccc(OC)c(NC2=NC3(CCCCC3)N=C(N)N2)c1	D1 mod -5.21
CCOCCCNC(=O)CCCOc1ccccc1	none (no result: S1P1 ag pot)
N#Cc1cn(CC(=O)NCc2cccnc2)c2ccccc12	none
COc1ccc(-c2nsc3c(N4CCCC4)ncnc23)cc1	D1 mod -4.4
Cc1nc2sc(C(c3cccc(F)c3)N3CCOCC3)c(O)n2n1 (stereo not given)	none
CCOC(=O)N1CCC(NC(=O)CCC(=O)N2CC(C)Oc3ccc(Cl)cc32)CC1 (stereo not given)	none
Cc1cc(C)nc(-n2nc(C)cc2Nc2ccccc2)n1	none
Cc1cccc(NC(=O)c2cnc3ccccn3c2=O)c1	D1 mod -4.25
O=C(O)c1[nH]c2ccc(Cl)cc2c1CC(=O)N1CCN(C(=O)c2ccco2)CC1	none
CCC(=O)Nc1cc2c(cc1C(C)=O)OCCO2	none (no result: S1P1 ag pot, S1P3 agonist)
CCOC(=O)c1ccc(NS(=O)(=O)c2cccc3nsnc23)cc1	none
CN1C(=S)SC(/[N+]([O-])=C/c2cccnc2)C1(C)C (stereo not given)	D1 mod -6.01
COc1ccccc1N1CCN(c2ccc(-c3ccccc3)nn2)CC1	D1 mod -5.39 (no result: S1P1 ag pot, S1P3 agonist)
Cc1nn(-c2nc3ccccc3s2)c(C)c1Oc1ccccc1O	none
CCc1cc(=O)oc2cc(OC(C)C(=O)O)c(Cl)cc12 (stereo not given)	D1 mod -4.18 (no result: M1 ag, M1 antagonist)
Cc1ccc(C2C3CSCC=C3C(C#N)=C(N)C2(C#N)C#N)cc1 (stereo not given)	none
CC1(C)Cc2nc(N)c(C(=O)NCCO)cc2CO1	M1 antagonist 6.62 (no result: D1 mod)
O=C(Nc1ccc(Oc2ccccc2)cc1)c1cnc2n(c1=O)CCS2	S1P1 ag pot 94.0
CCOC(=O)c1cccc(NC(=O)CSc2nnc(-c3cccnc3)n2C)c1	none
CCCCNc1cc(=O)n(C)c(=O)[nH]1	M1 antagonist 0.73 (no result: D1 mod)
O=C(c1ccco1)N1CCN(C(=O)c2cccn3c(=O)c4c5c(sc4nc23)CCCC5)CC1	D1 mod 3.82
O=C1C(c2ccncc2)=C(O)c2ccccc21	D1 mod -2.48
CN1CCN(S(=O)(=O)c2ccc(NC(=O)c3csc4ccccc34)cc2)CC1	D1 mod -1.9
Cc1ccc(C(=O)Nc2nc3ccccc3s2)s1	D1 mod -5.8
Cc1ccc(CSc2nc3c(c(=O)[nH]c(=O)n3C)n2CCC(C)C)cc1	none
C=CCNc1nc2c(c(=O)n(C)c(=O)n2C)n1CC(=C)C	none
Cn1c(=O)c2c(nc(Br)n2C)n(C)c1=O	D1 mod -1.63
COc1cccc(-c2cn3nc4c(nc3n2)CCCC4)c1	D1 mod -4.82
CN(Cc1ccccc1)Cc1nc2c(c(=O)n(C)c(=O)n2C)n1CCc1ccccc1	none (no result: TNAP act DEA)
Cc1cccc(NC(=O)Cn2c(=O)oc3ccccc32)c1	none
Cc1ccnc(N2CCN(c3cc(C)c(C#N)c4nc5ccccc5n34)CC2)c1	M1 antagonist -2.51
CC(=O)Nc1ccccc1NC(=O)C(F)(F)F	M1 antagonist 1.8
O=C(Nc1nc2ccccc2[nH]1)c1ccccc1F	D1 mod -7.94
Cc1nc(NC2=NCN(Cc3ccco3)CN2)nc2ccccc12	M1 antagonist -2.9
Cn1c(C(=O)N(Cc2ccccc2)Cc2cccs2)cc2sccc21	none
CCC(C)(CC(=O)N(C)CCC#N)c1ccccc1 (stereo not given)	none (no result: S1P1 ag pot, D1 mod, S1P3 agonist)
CCOC(=O)c1[nH]c2ccc(OCC)cc2c1NC(=O)CN1CCC2(CC1)OCCO2	none
CCOc1ccc(NC(=O)CCN2CCN(c3ccccc3OC)CC2)cc1	none (no result: D1 mod)
Cc1ccc(-c2nnc3c4ccccc4c(C)nn23)cc1S(=O)(=O)N1CCN(C)CC1	D1 mod 9.86
CC(C)COc1ccc(-c2nnc(-c3ccco3)o2)cc1	D1 mod -5.5 (no result: M1 ag, M1 antagonist)
Cc1nc2c3ccccc3[nH]c(=O)n2n1	none (no result: S1P1 ag pot, S1P3 agonist)
COc1ccc(NC(=O)C2(N(CC(C)C)C(=O)Cn3nnnc3N)CCCCC2)cc1	none
O=C(CN1C(=O)COc2ccc(Cl)cc21)N1CCc2ccccc21	none
CCCCCOc1ccc(NS(C)(=O)=O)cc1	none
c1ccc(CN2CCC3(CC2)Nc2ccccc2CO3)cc1	M1 ag 17, M1 antagonist -2.8
CCN(CC)CC(=O)n1c2c(c3ccccc31)CCCC2	none
Nc1nc(Nc2ccccc2)nc2ccccc12	D1 mod -5.6
COc1ccc(C(C)NC(=O)C2CCCO2)cc1OC (stereo not given)	none
Cc1cccn2c(=O)c3cc(C(=O)NC(C)C)c(=N)n(Cc4ccncc4)c3nc12	none (no result: M1 ag, M1 antagonist)
CCOC(=O)c1c(C)n(C)c2ccc(OCC(O)Cn3c(C)nc4ccccc43)cc12 (stereo not given)	M1 ag 2.15 (no result: S1P1 ag pot, TNAP act DEA)
Cc1sc2nc(CN(C(=O)c3cccs3)C3CCCC3)[nH]c(=O)c2c1C	M1 antagonist 1.95
O=C(O)C1CCCN1C(=O)Oc1ccccc1 (stereo not given)	D1 mod -2.6
CC1CCN(C(=O)CSc2nnc(Cc3cc(=O)[nH]c(=O)[nH]3)n2-c2ccc(Cl)cc2)CC1	none
